The list is not random: actives were taken first. Their share in the collection is about 1%.
VIM-2 inhibitor = blocks Pseudomonas aeruginosa VIM-2 metallo-beta-lactamase | purified VIM-2, nitrocefin hydrolysis, epi-absorbance fluorescence | inhibition, % at 5.6 µM | actives 0.89% (n = 290,000) | AID 1527;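 active = inhibition above the mean of all tested compounds plus 3 SD, cutoff set per screening run, cut at about 7.5% in these data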;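 also: red hydrolysis product quenches plate fluorescence so inhibitors raise well fluorescence; 0% = enzyme with DMSO and 100% = DMSO without enzyme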
RAD54 branch = blocks human RAD54 Holliday junction branch migration | Q92698 | FAM/BHQ fluorescence | inhibition, % at 10.4 µM | actives 0.14% (n = 360,000) | AID 602329;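 active = mean normalized replicate activity at least 40 and at least half of replicates scoring 40 or more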;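 also: 0% = median of neutral control wells and 100% = median of positive control wells; inhibitors cause a drop in the FAM fluorescence signal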
Target sequence (Q92698 whole entry, looked up): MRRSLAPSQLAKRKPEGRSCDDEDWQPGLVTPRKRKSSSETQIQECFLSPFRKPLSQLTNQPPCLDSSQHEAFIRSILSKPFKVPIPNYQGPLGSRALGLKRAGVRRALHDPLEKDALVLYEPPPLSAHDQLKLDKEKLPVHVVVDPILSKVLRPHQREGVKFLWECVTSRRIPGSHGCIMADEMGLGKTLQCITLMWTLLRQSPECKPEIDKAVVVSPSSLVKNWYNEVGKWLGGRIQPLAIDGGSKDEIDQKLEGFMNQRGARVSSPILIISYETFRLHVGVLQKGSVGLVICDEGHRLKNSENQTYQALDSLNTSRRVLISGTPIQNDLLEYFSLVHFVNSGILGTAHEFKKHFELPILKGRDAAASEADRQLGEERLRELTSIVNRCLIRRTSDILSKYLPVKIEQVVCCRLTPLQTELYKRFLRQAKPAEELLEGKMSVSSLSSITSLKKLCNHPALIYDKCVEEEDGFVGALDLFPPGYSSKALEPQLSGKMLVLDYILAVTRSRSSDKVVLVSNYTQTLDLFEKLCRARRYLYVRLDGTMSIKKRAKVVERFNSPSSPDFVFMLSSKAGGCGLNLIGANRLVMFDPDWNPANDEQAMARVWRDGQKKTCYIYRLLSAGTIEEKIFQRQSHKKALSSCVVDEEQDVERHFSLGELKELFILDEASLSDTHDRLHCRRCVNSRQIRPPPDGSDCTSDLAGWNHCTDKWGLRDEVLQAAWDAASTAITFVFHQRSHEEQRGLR
FID counter = displaces DNA intercalator in HCV helicase counter-screen | inhibition, % at 7.9 µM | DNA fluorescent intercalator displacement, fluorescence | AID 1845 | actives 0.17% (n = 290,000); in the data active = inhibition above about 37%;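 also: 0% = vehicle and 100% = reference compound; higher means more ethidium bromide displaced from hairpin DNA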
IMP-1 inhibitor = inhibitors of Pseudomonas aeruginosa IMP-1 metallo-beta-lactamase; inhibition, % at 5.6 µM; AID 1556; purified IMP-1, nitrocefin hydrolysis, epi-absorbance fluorescence; actives 0.45% (n = 290,000);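 active = inhibition above the mean plus 3 SD of all compounds in the same screening run, cut at about 4.5% in these data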;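 also: 0% = IMP-1 with DMSO and 100% = DMSO wells lacking enzyme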
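Assay system: purified recombinant IMP-1 beta-lactamase. Input: IMP-1 0.2 nM before substrate addition. Buffer or medium: Zinc- and detergent-supplemented HEPES buffer, pH 7.1. Schedule: 25 °C, 15 min preincubation, 25 min reaction. Signal: Epi-absorbance fluorescence, 480 nm excitation, 530 nm emission. Evaluation: percent inhibition from optical density relative to buffer-blank wells.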
PvdQ inh = blocks Pseudomonas aeruginosa PvdQ acylase activity; purified PvdQ acylase, fluorescence plate reader; inhibition, % at 10 µM; actives 0.063% (n = 340,000); in the data active = inhibition above about 30%, passing the limit was not always enough;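 also: 0% = vehicle neutral wells and 100% = reference inhibitor wells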
* = called active by the depositor.

What do the screens show for `CCOC(=O)c1ccc(N2C(=O)C(C)=C(C)C2=O)cc1`?
VIM-2 inhibitor: -2; FID counter: -4; IMP-1 inhibitor: 1; PvdQ inh: 38*

What do the screens show for `CCN(CC)CCOc1ccc2c(c1)C(=NO)c1cc(OCCN(CC)CC)ccc1-2`?
VIM-2 inhibitor: 4; RAD54 branch: 125*; FID counter: 90*; IMP-1 inhibitor: -3; PvdQ inh: -16

What do the screens show for `COc1cccc(NC(=S)N(CCCN2CCCC2)Cc2cccn2Cc2ccc(Cl)cc2)c1`?
VIM-2 inhibitor: -3; RAD54 branch: 7; FID counter: 37*; IMP-1 inhibitor: -2; PvdQ inh: -10

What do the screens show for `CCC(C)NC(=O)c1cc2c(=O)n(CC)c3ccccc3c2s1` (stereo not given)?
VIM-2 inhibitor: 8.0*; RAD54 branch: 11; FID counter: -26; IMP-1 inhibitor: -1; PvdQ inh: -16

What do the screens show for `CN1CCN(c2ccc(NC(=O)c3ccc(Oc4ccccc4)cc3)cc2)CC1`?
VIM-2 inhibitor: 8.3*; RAD54 branch: -8; FID counter: 20; IMP-1 inhibitor: -3; PvdQ inh: -6

Results for CN1CCN(c2nnc(-c3ccc(Cl)cc3)c3ccccc23)CC1 ?
VIM-2 inhibitor: 10*; RAD54 branch: -4; FID counter: 7; IMP-1 inhibitor: -2; PvdQ inh: -14

What do the screens show for `Cc1cc(OC(C)C(=O)NCCCN2CCOCC2)c2c(C)cc(=O)oc2c1` (stereo not given)?
VIM-2 inhibitor: 1; RAD54 branch: 4; FID counter: 4; IMP-1 inhibitor: -1; PvdQ inh: -9

What do the screens show for `Cc1ccc(-c2c(NCCc3ccccc3)c(=O)c2=O)cc1`?
VIM-2 inhibitor: -1; RAD54 branch: 6; FID counter: -5; IMP-1 inhibitor: 5.3*; PvdQ inh: 4

Results for Cc1c(Cc2ccccc2)c(=O)oc2c(C)c(OCC(=O)N3CCC(C(=O)O)CC3)ccc12 ?
VIM-2 inhibitor: 0; RAD54 branch: -5; FID counter: -26; IMP-1 inhibitor: -3; PvdQ inh: -6

Results for S=c1[nH]nc(-c2ccccc2Cl)n1Cc1ccccc1 ?
VIM-2 inhibitor: 1; RAD54 branch: -11; FID counter: -9; IMP-1 inhibitor: -3; PvdQ inh: -15

How did C=CCNc1nc(NC(C)(C)CO)nc(OCC)n1 do in these assays?
VIM-2 inhibitor: -5; RAD54 branch: 1; FID counter: -6; IMP-1 inhibitor: 28*; PvdQ inh: -9

What do the screens show for `COc1ccc(S(=O)(=O)Nc2ccc3c(c2)C(=O)N([C@H](C)CO)C[C@@H](C)[C@H](CN(C)S(=O)(=O)c2cccs2)OCCCC[C@@H](C)O3)cc1`?
RAD54 branch: -2

What do the screens show for `O=c1c2ccccc2nc(-c2ccco2)n1CCCn1ccnc1`?
VIM-2 inhibitor: 8.1*; RAD54 branch: -2; FID counter: -2; IMP-1 inhibitor: -3; PvdQ inh: -13

How did COc1ccc(-c2cc3c(=O)n(CC(=O)N4CCCCC4)ncn3n2)cc1 do in these assays?
VIM-2 inhibitor: 0; RAD54 branch: -1; FID counter: -33; IMP-1 inhibitor: -1; PvdQ inh: 9

What do the screens show for `CCN(CC)CCNC(=S)Nc1ccc2nc(N3CCCC3)cc(C)c2c1`?
VIM-2 inhibitor: -1; FID counter: 49*; IMP-1 inhibitor: -1; PvdQ inh: -7

How did C[C@H](CO)N1C[C@H](C)[C@H](CN(C)Cc2ccncc2)Oc2c(NC(=O)Nc3ccc(F)cc3)cccc2C1=O do in these assays?
RAD54 branch: -8

Results for C[C@H]1CN([C@@H](C)CO)C(=O)Cc2cc(NC(=O)Nc3cccc4ccccc34)ccc2O[C@H]1CN(C)C(=O)Nc1cccc2ccccc12 ?
RAD54 branch: 6

What do the screens show for `COCC(=O)N1CCCCN2[C@H](CO)[C@H](c3ccc(-c4cccc(C)c4)cc3)[C@H]2C1`?
RAD54 branch: -12

How did O=C1CCN(S(=O)(=O)c2ccccc2)N1 do in these assays?
VIM-2 inhibitor: 9.7*; RAD54 branch: -10; FID counter: 0; IMP-1 inhibitor: 0; PvdQ inh: 2

Results for Cc1ccc2sc(N(CCCN(C)C)C(=O)CCS(=O)(=O)c3ccccc3)nc2c1C ?
VIM-2 inhibitor: 0; RAD54 branch: -13; FID counter: 41*; IMP-1 inhibitor: -2; PvdQ inh: -13

How did O=C(N[C@@H]1C=C[C@@H](CC(=O)N2CCCCC2)O[C@H]1CO)c1ccccn1 do in these assays?
RAD54 branch: -5
